Key:
[1] = folding enthalpy; higher = less favourable; fluorescence melt of hairpins on a sequencing array, two-state fit; details: sodium 0.088 M
Summary of the method: (§1)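 With Cy3 and quencher oligos annealed, library hairpins on a sequenced MiSeq flow cell were imaged for Cy3 fluorescence in 50 mM Na-HEPES pH 8.0, 25 mM NaCl, in 2.5 °C steps up to 60 °C. Melting temperature and folding enthalpy were derived from bootstrapped two-state fits of signals normalised to pre-quench Cy3 and to control constructs. Four replicates were combined by inverse variance, with fitted temperatures raised by 9.35 °C to match UV melts.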

[2] = melting temperature; fluorescence melt of hairpins on a sequencing array, two-state fit, raised by 9.35 °C to match UV melts; details: sodium 0.088 M
Summary of the method: as §1

Row | Sequence | folding enthalpy [1] | Tm [2]
1 | GTGAGTCGAAAGACCCAC (((.(((....))).))) | -29.4 kcal/mol | 49.3 °C
2 | GTGAGTGGAAACACCCAC (((.(((....))).))) | -31.4 kcal/mol | 43.2 °C
3 | GTGAGTGGAAACGCTTAC ((.((.(....).)).)) | -16.2 kcal/mol | 33.1 °C
4 | GTGATCACGAAAGTGCAC (((..(((....)))))) | -12.5 kcal/mol | 30.7 °C
5 | GTGATCGAAAGATAGCAC ((((((....)))..))) | -15.6 kcal/mol | 28.3 °C
6 | GTGATCGAAAGATCCAC ((((((....))).))) | -13.3 kcal/mol | 43.9 °C
7 | GTGATCGAAAGATCCCAC ((((((....)))..))) | -10.7 kcal/mol | 32.4 °C
8 | GTGATCGAAAGATTCAC ((((((....))).))) | -24.1 kcal/mol | 43.4 °C
9 | GTGATCGGAAACAATCAC (((((.(....).))))) | -32.9 kcal/mol | 36.3 °C
10 | GTGATGCGAAAGCAACAC (((.(((....))).))) | -33.4 kcal/mol | 56.4 °C
11 | GTGATGCGAAAGCACCAC (((.(((....))).))) | -29.2 kcal/mol | 54.2 °C
12 | GTGATGGGAAACCACCAC (((.(((....))).))) | -29.7 kcal/mol | 42.3 °C
13 | GTGATGGGAAACCGTTAC ((.(.((....)).).)) | -18.6 kcal/mol | 31 °C
14 | GTGATTCGAAAGAACCAC (((.(((....))).))) | -33.2 kcal/mol | 44.8 °C
15 | GTGATTGAAAAATCAC ((((((....)))))) | -29.5 kcal/mol | 51.7 °C
16 | GTGCAAACGAAAGTTCAC (((..(((....)))))) | -7.78 kcal/mol | 33.2 °C
17 | GTGCAACCGAAAGGTCAC (((..(((....)))))) | -16.6 kcal/mol | 40.1 °C
18 | GTGCAACGAAAGTTCCAC (((.(((....))).))) | -10.3 kcal/mol | 38.1 °C
19 | GTGCAAGGAAACCTGCAC (((((.(....).))))) | -35.9 kcal/mol | 51.4 °C
20 | GTGCAAGGAAACTTACAC (((.(((....))).))) | -21.5 kcal/mol | 34.8 °C
21 | GTGCAAGGAAACTTGCAC (((((((....))))))) | -31.8 kcal/mol | 65.8 °C
22 | GTGCAAGGAAACTTGTAC ((.((((....)))).)) | -32.5 kcal/mol | 45 °C
23 | GTGCAATCGAAAGATCAC (((..(((....)))))) | -14 kcal/mol | 30 °C

Row | Sequence | folding enthalpy [1] | Tm [2]
24 | GTGCACACGAAAGTGCAC (((..(((....)))))) | -30.8 kcal/mol | 60 °C
25 | GTGCACCCGAAAGGGCAC (((..(((....)))))) | -23.9 kcal/mol | 52.1 °C
26 | GTGCACGAAAGTGCCAC ((((((....))).))) | -8.14 kcal/mol | 54.5 °C
27 | GTGCACGAAAGTGGGCAC ((((((....)))..))) | -22.6 kcal/mol | 52.6 °C
28 | GTGCACGAAAGTGGTCAC ((((((....)))..))) | -15.9 kcal/mol | 40.2 °C
29 | GTGCACGGAAACATGCAC (((((.(....).))))) | -34.6 kcal/mol | 47.9 °C
30 | GTGCACGGAAACGTGTGC (..((((....))))..) | -27.7 kcal/mol | 50.2 °C
31 | GTGCAGGAAACTGCAC ((((((....)))))) | -35.9 kcal/mol | 68.2 °C
32 | GTGCAGGCGAAAGCCCAC (((..(((....)))))) | -10.8 kcal/mol | 48.9 °C
33 | GTGCAGGGAAACCTGTAC ((.((((....)))).)) | -36.1 kcal/mol | 49.6 °C
34 | GTGCAGGGAAACTTGCAC (((((.(....).))))) | -40.7 kcal/mol | 52.5 °C
35 | GTGCATCGAAAGATTCAC (((.(((....))).))) | -30.1 kcal/mol | 43.4 °C
36 | GTGCATGCGAAAGCACAC (((..(((....)))))) | -12.2 kcal/mol | 46.3 °C
37 | GTGCATGGAAACATGCGC (.(((((....))))).) | -21.5 kcal/mol | 56.9 °C
38 | GTGCATGGAAACATGTAC ((.((((....)))).)) | -31.7 kcal/mol | 48.7 °C
39 | GTGCATGGAAACGTGTAC ((.((.(....).)).)) | -17.6 kcal/mol | 38.6 °C
40 | GTGCCACCGAAAGGTCAC (((..(((....)))))) | -9.49 kcal/mol | 50.5 °C
41 | GTGCCAGGAAACTGGCGC (.(((((....))))).) | -22.8 kcal/mol | 62 °C
42 | GTGCCAGGAAACTGGTAC ((.((((....)))).)) | -29.9 kcal/mol | 53.8 °C
43 | GTGCCCGGAAACGAGCAC ((((.((....)).)))) | -41.2 kcal/mol | 52.8 °C
44 | GTGCCCGGAAACGGACAC (((.(((....))).))) | -50.2 kcal/mol | 53.8 °C
45 | GTGCCGCGAAAGCGACAC (((.(((....))).))) | -34.4 kcal/mol | 65.7 °C
46 | GTGCCGCGAAAGCGCAC (((.(((....)))))) | -21.1 kcal/mol | 69 °C

Row | Sequence | folding enthalpy [1] | Tm [2]
47 | GTGCCTGGAAACAAGCAC ((((.((....)).)))) | -24.6 kcal/mol | 42.7 °C
48 | GTGCCTGGAAACAGGCGC (.(((((....))))).) | -20.3 kcal/mol | 65 °C
49 | GTGCGACGAAAGTCCCAC (((.(((....))).))) | -30.8 kcal/mol | 47.4 °C
50 | GTGCGACGAAAGTCTCAC (((.(((....))).))) | -41.1 kcal/mol | 50.5 °C
51 | GTGCGAGGAAACTCACAC (((.(((....))).))) | -34.2 kcal/mol | 45.8 °C
52 | GTGCGAGGAAACTCGTAC ((.((((....)))).)) | -31.6 kcal/mol | 53.4 °C
53 | GTGCGCGAAAGCGCTCAC ((((((....)))..))) | -7.75 kcal/mol | 40.4 °C
54 | GTGCGCGAAAGCGGACAC ((((((....)))..))) | -11.1 kcal/mol | 63.7 °C
55 | GTGCGCGGAAACGCACAC (((.(((....))).))) | -19.2 kcal/mol | 65.5 °C
56 | GTGCGCGGAAACGTGCGC (.((.((....)).)).) | -25.9 kcal/mol | 59 °C
57 | GTGCGGCGAAAGCCCAC (((.(((....)))))) | -20.7 kcal/mol | 57.6 °C
58 | GTGCGGCGAAAGCCTCAC (((.(((....))).))) | -29.4 kcal/mol | 53.8 °C
59 | GTGCGGGCGAAAGCCCAC (((..(((....)))))) | -10.3 kcal/mol | 62.1 °C
60 | GTGCGGGGAAACCCACAC (((.(((....))).))) | -37.9 kcal/mol | 51.6 °C
61 | GTGCGGGGAAACCCGTAC ((.((((....)))).)) | -27.4 kcal/mol | 59.1 °C
62 | GTGCGTGGAAACACGTGC (..((((....))))..) | -18.4 kcal/mol | 51.5 °C
63 | GTGCTAACGAAAGTTCAC (((..(((....)))))) | -7.2 kcal/mol | 25.4 °C
64 | GTGCTACGAAAGTATCAC (((.(((....))).))) | -35.5 kcal/mol | 44.6 °C
65 | GTGCTAGCGAAAGCTCAC (((..(((....)))))) | -9.59 kcal/mol | 42.1 °C
66 | GTGCTAGGAAACTAGTGC (..((((....))))..) | -30.2 kcal/mol | 39.1 °C
67 | GTGCTCGAAAGAGAGCAC ((((((....)))..))) | -34.2 kcal/mol | 58.2 °C
68 | GTGCTCGAAAGAGCGCAC ((((((....)))..))) | -11.6 kcal/mol | 57.1 °C

Reference: the array DNA melting data of Ke et al. (doi:10.1101/2024.01.08.574731)
